Experimental data: ChEMBL document CHEMBL1122766, “Synthesis and antitumor evaluation of some nitrosourea and nitrogen mustard amino acid derivatives” (J Med Chem, 1984)

What was measured:
[1] = Median lethal dose in L1210 (murine luekemia) inoculated mice.; format: toxicity, organism-based; settings: mouse, in vivo
Method in brief: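 Adult F1 (DBA/2 × C57Bl/6) mice inoculated ip with 10^5 L1210 cells on day 0; 8–10 mice per dose; compound in olive oil (2–150 mg/kg) on day 1, repeated days 5 and 9 only in mice without toxicity signs. Daily mortality, autopsy to separate leukemic from toxic deaths; acute LD50 determined graphically (98% confidence limits).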

Mus musculus [2] = organism: Mus musculus; experiment: Dose range for antitumor activity against leukemia L1210 in mice.; format: functional
Method in brief: (§1)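 Adult F1 (DBA/2 × C57Bl/6) mice inoculated ip with 10^5 L1210 cells on day 0, 8–10 mice per dose. Compound in olive oil (2–150 mg/kg) given day 1, repeated days 5 and 9 only in mice without toxicity. Daily mortality with autopsy. T/C × 100 from median survival; active if >125 and significant by Wilcoxon W test. Acute LD50 determined graphically.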

[3] = Therapeutic index in L1210 (murine leukemia) inoculated mice.; settings: mouse; read-out: TI
Mus musculus [4] = organism: Mus musculus; experiment: Optimum dose for antitumor activity against leukemia L1210 in mice; format: functional; method in brief: as §1
Mus musculus [5] = organism: Mus musculus; experiment: The oncostatic index (T=median survival time in the treated group of mice, C=median survival time in the control group X 100) was calculated; format: functional
Method in brief: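 Mice (adult F1 DBA/2 × C57Bl/6) given 10^5 L1210 cells ip on day 0; 8–10 per dose group; olive-oil doses 2–150 mg/kg on day 1, repeated days 5 and 9 in non-toxic mice. T/C × 100 from median survival times, treated vs control. Active if >125 and significant by Wilcoxon W test; ∞ means >50% of group cured.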

Row | Structure (SMILES) | LD50 [1] [mg/kg] | Dose (Mus musculus [2]) [mg/kg] | selectivity ratio [3] | OD (Mus musculus [4]) [mg/kg] | T/C (Mus musculus [5]) [%]
1 | NC(=O)CC(NC(=O)N(CCCl)N=O)C(=O)NCCCl (stereo unspecified) | 35 | 30 | 1.75 | 20 | 
2 | CN(CC(=O)NCCCl)C(=O)N(CCCl)N=O | 400 | 280 | 2 | 200 | 
3 | CCC(C)C(NC(=O)N(CCCl)N=O)C(=O)NCCCl (stereo unspecified) | 130 | 75 | 2.6 | 50 | 
4 | CC(C)CC(NC(=O)N(CCCl)N=O)C(=O)NCCCl (stereo unspecified) | 64 | 50 | 1.8 | 35 | 
5 | O=NN(CCCl)C(=O)NC(Cc1c[nH]c2ccccc12)C(=O)NCCCl (stereo unspecified) | 65 | 35 | 2.4 | 27 | 
6 | O=NN(CCCl)C(=O)N1CCCC1C(=O)NCCCl (stereo unspecified) | 80 | 35 |  |  | 194
7 | O=NN(CCCl)C(=O)NCC(=O)NCCCl | 25 | 20 | 2 | 12 | 
8 | O=NN(CCCl)C(=O)NCCC(=O)NCCCl |  | 50 | 2.9 | 35 | 
9 | O=NN(CCCl)CCSSCCN(CCCl)N=O | 75 | 50 | 2.5 | 30 | 
10 | CC(O)C(NC(=O)N(CCCl)N=O)C(=O)NCCCl (stereo unspecified) | 25 | 20 | 1.6 | 15 | 
11 | O=NN(CCCl)C(=O)NCCCC(=O)NCCCl |  | 50 | 3.6 | 35 | 
12 | CC1(C)O[C@@H]2[C@H](O1)[C@@H](COC(=O)c1ccc([N+](=O)[O-])cc1)O[C@H]2NC(=O)N(CCCl)N=O | 90 | 30 | 4.5 | 20 | 
13 | CC(NC(=O)N(CCCl)N=O)C(=O)NCCCl (stereo unspecified) | 35 | 30 | 1.75 | 20 | 
14 | CSCCC(NC(=O)N(CCCl)N=O)C(=O)NCCCl (stereo unspecified) | 32 | 30 | 1.6 | 20 | 
15 | O=NN(CCCl)C(=O)NC(Cc1ccccc1)C(=O)NCCCl (stereo unspecified) | 80 | 60 | 1.6 | 50 | 
16 | O=NN(CCCl)C(=O)NC(Cc1ccc(O)cc1)C(=O)NCCCl (stereo unspecified) | 40 | 25 |  |  | 211
17 | O=NN(CCCl)C(=O)N[C@H]1C(O)O[C@H](CO)[C@@H](O)[C@@H]1O (stereo partly specified) [CHLOROZOTOCIN] | 35 | 25 | 2.5 | 15 | 
18 | O=NN(CCCl)C(=O)NC1CCCCC1 [LOMUSTINE] | 30 | 10 |  |  | 
